Experimental data: ChEMBL document CHEMBL3621120, “Discovery of ((4-(5-(Cyclopropylcarbamoyl)-2-methylphenylamino)-5-methylpyrrolo[1,2-f][1,2,4]triazine-6-carbonyl)(propyl)carbamoyloxy)methyl-2-(4-(phosphonooxy)phenyl)acetate (BMS-751324), a Clinical Prodrug of p38α MAP Kinase Inhibitor” (J Med Chem, 2015)

Legend:
Cynomolgus monkey [1] = experiment: Cmax in cynomolgus monkey assessed as plasma BMS-582949 level at 10 mg/kg, po dose equivalent to BMS-582949 after 24 hrs by LC/MS/MS method; format: ADME, organism-based, Macaca fascicularis; design: dose 10 mg/kg, route oral; details: in vivo
Method in brief: (§1)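 Three overnight-fasted male cynomolgus monkeys (4.2-5.2 kg) given prodrug by oral gavage at 10 or 30 mg/kg, 5 mL/kg methocel suspension, one-week washout between doses. Femoral artery blood pre-dose and 0.25-24 h post-dose; plasma (centrifuged 4 °C) stored -20 °C and analysed by LC/MS/MS for parent.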

[2] = Stability in pH 1.1 solution assessed as half-life at 37 degC; format: physicochemical
Cynomolgus monkey [3] = experiment: AUC in cynomolgus monkey assessed as plasma BMS-582949 level at 10 mg/kg, po dose equivalent to BMS-582949 after 24 hrs by LC/MS/MS method; format: ADME, organism-based, Macaca fascicularis; design: time < 24 hr, dose 10 mg/kg, route oral; details: in vivo; method in brief: as §1
Rattus norvegicus [4] = experiment: Bioavailability in Sprague-Dawley rat assessed as plasma BMS-582949 level at 1 mg/kg, po dose equivalent to BMS-582949 after 24 hrs by LC/MS/MS method; format: ADME, organism-based; details: in vivo
Rattus norvegicus [5] = experiment: Inhibition of paw swelling in Lewis rat adjuvant arthritis model assessed as reduction in hind paw volume at 1 mg/kg, po bid dose equivalent to BMS-582949 beginning on day 11 post adjuvant challenge by volume displacement plethysmometry method relative to control; format: functional; details: 264 h
Method in brief: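 Male Lewis rats given complete Freund's adjuvant on day 1; from day 11 compounds dosed orally BID in 0.5 mL vehicle (prodrug as aqueous suspension in 0.75% Methocel, 0.1% Tween 80; parent in PEG 300). Paw volume measured 3 times per week for rest of study; paw swelling inhibition reported.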

Cynomolgus monkey [6] = experiment: Cmax in cynomolgus monkey assessed as plasma BMS-582949 level at 30 mg/kg, po dose equivalent to BMS-582949 after 24 hrs by LC/MS/MS method; format: ADME, organism-based, Macaca fascicularis; design: dose 30 mg/kg, route oral; details: in vivo; method in brief: as §1
Rattus norvegicus [7] = experiment: Inhibition of LPS-induced TNFalpha level in Lewis rat at 0.03 to 10 mg/kg, po dose equivalent to BMS-582949 dosed 1 hr before LPS challenge and measured 90 mins post LPS challenge by ELISA method; format: functional
Method in brief: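 Male Lewis rats (200-250 g) dosed orally 1 h before IP injection of 10ug E. coli O111:B4 LPS in 1.0 mL sterile saline; prodrug as suspension in 0.75% Methocel, 0.1% Tween 80, parent in PEG 300, controls given vehicle. Blood taken 90 min after LPS; serum TNF measured by ELISA; ED50 expressed as parent equivalent.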

Liver carboxylesterase = biological target: T1, Liver carboxylesterase (Sus scrofa, UniProt Q29550); experiment: Stability assessed as porcine liver esterase-mediated drug degradation by measuring compound remaining level in pH 7.4 potassium phosphate buffer at 10 uM incubated for 0.5 hrs by LC/MS/MS; format: ADME, tissue-based; details: pig, read-out: Stability
T1 sequence (Q29550 whole entry): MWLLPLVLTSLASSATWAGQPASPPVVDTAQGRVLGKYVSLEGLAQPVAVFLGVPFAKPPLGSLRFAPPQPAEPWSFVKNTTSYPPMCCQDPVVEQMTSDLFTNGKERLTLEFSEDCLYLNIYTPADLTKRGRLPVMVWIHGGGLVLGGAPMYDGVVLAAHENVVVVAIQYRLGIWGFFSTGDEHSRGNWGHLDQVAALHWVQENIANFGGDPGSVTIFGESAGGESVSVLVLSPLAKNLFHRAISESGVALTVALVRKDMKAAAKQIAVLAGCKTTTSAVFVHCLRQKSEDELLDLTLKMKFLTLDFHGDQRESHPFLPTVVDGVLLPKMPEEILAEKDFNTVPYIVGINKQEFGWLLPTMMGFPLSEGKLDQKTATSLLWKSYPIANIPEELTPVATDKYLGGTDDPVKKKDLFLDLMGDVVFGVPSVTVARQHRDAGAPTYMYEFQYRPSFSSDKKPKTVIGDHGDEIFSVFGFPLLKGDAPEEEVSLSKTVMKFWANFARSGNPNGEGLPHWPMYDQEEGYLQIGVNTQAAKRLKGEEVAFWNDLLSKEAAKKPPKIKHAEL
Method in brief: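 Porcine liver esterase with substrate at 10 µM in 89 mM potassium phosphate pH 7.4, 37 °C. Reaction started by adding compound. Aliquots taken at 0, 15, 30 and 60 min and quenched with acetonitrile. After centrifugation at 4 °C, percent remaining quantified by LC/MS/MS.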

Cynomolgus monkey [8] = experiment: Bioavailability in cynomolgus monkey assessed as plasma BMS-582949 level at 30 mg/kg, po dose equivalent to BMS-582949 after 24 hrs by LC/MS/MS method; format: ADME, organism-based, Macaca fascicularis; details: in vivo; method in brief: as §1
Rattus norvegicus [9] = experiment: AUC in Sprague-Dawley rat assessed as plasma BMS-582949 level at 100 mg/kg, po dose equivalent to BMS-582949 after 24 hrs by LC/MS/MS method; format: ADME, organism-based; design: time < 24 hr, dose 100 mg/kg, route oral; details: in vivo
[10] = biological target: Alkaline phosphatase, placental type (Homo sapiens, UniProt P05187); experiment: Stability assessed as human placental ALP-mediated drug degradation by measuring compound remaining level in pH 7.5 tris buffer at 10 uM incubated for 0.5 hrs in presence of HALT phosphatase inhibitor cocktail by LC/MS/MS method; format: ADME; details: pH 7.5, with HALT phosphatase inhibitor cocktail, read-out: Stability
Chain of Alkaline phosphatase, placental type (P05187 whole entry): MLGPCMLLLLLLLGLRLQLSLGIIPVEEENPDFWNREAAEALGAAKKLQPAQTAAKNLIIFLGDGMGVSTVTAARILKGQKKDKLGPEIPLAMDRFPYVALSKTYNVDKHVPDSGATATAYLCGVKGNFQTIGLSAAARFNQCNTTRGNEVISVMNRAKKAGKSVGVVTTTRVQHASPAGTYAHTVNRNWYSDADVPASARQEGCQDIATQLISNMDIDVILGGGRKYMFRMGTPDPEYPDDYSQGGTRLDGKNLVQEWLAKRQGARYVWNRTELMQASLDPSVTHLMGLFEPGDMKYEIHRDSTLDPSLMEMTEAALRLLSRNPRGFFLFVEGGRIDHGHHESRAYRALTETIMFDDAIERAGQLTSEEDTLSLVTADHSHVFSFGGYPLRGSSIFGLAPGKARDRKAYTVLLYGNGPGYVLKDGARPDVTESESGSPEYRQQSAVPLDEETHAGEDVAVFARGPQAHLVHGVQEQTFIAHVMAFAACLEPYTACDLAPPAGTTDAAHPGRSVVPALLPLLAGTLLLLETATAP
Method in brief: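 Human placental alkaline phosphatase (1 unit/mL) incubated with compound at 10 µM in 89 mM tris buffer, pH 7.5, 37 °C; reactions in triplicate started by compound addition, sampled at 0, 15, 30, 60 min. For inhibition, HALT phosphatase inhibitor cocktail (100x dilution) added before compound. Samples quenched into EDTA, acetonitrile added, centrifuged, remaining compound measured by LC/MS/MS.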

- Cmax (Cynomolgus monkey [1]): 12 µM
- half-life [2]: 21 h
- AUC (Cynomolgus monkey [3]): 24 µM·h
- F (Rattus norvegicus [4]): 41%
- Cmax (Cynomolgus monkey [6]): 29 µM
- remaining at 0.5 h, 10 µM (Liver carboxylesterase): 100%
- F (Cynomolgus monkey [8]): 69%
- AUC (Rattus norvegicus [9]): 875 µM·h
- remaining at 0.5 h, 10 µM [10]: 94%
SMILES: CCCN(C(=O)OCOC(=O)Cc1ccc(OP(=O)(O)O)cc1)C(=O)c1cn2ncnc(Nc3cc(C(=O)NC4CC4)ccc3C)c2c1C
- inhibition in vivo at 1 mg/kg (Rattus norvegicus [5]): 39%
- ED50 (Rattus norvegicus [7]): 0.89 mg
- inhibition (Rattus norvegicus [7]): Dose-dependent effect
